Data on one compound can be found in ChEMBL document CHEMBL4024789, “Neutral Porphyrin Derivative Exerts Anticancer Activity by Targeting Cellular Topoisomerase I (Top1) and Promotes Apoptotic Cell Death without Stabilizing Top1-DNA Cleavage Complexes” (J Med Chem, 2018).

For experiment [1], the target named is T1, DNA topoisomerase 1 (Homo sapiens) (UniProt P11387).
T1 sequence (whole entry): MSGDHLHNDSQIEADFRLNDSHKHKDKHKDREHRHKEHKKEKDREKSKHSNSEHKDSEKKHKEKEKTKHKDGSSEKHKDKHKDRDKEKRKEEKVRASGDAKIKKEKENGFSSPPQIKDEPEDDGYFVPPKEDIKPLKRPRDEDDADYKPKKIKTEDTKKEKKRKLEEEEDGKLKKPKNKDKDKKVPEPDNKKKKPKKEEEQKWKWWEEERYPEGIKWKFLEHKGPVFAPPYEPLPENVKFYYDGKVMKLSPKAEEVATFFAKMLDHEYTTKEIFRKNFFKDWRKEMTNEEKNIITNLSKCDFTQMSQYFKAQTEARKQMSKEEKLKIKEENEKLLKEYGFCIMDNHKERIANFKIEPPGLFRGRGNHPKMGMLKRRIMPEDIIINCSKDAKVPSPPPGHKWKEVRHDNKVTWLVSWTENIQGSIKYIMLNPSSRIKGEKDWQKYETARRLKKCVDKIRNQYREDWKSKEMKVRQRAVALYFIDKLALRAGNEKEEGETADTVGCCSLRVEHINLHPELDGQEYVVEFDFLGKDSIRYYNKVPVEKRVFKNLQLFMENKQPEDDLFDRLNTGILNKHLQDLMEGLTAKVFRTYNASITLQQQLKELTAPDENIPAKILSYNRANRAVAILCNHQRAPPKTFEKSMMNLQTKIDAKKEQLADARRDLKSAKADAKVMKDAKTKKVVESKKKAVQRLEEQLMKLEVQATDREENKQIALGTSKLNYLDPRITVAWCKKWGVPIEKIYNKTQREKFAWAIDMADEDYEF
The experiment can be described thus: Inhibition of recombinant human topoisomerase-1 expressed in baculovirus infected sf9 cells at 1 uM using supercoiled pBS SK(+) DNA as substrate after 15 mins by ethidium bromide staining based agarose gel electrophoresis method relative to control. The gist of the method: (§1)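 Relaxation assay: 90 fmol supercoiled pBS (SK+) DNA with 30 fmol recombinant Top1 (Sf-9/baculovirus). Compound either preincubated with Top1 for 5 min before DNA addition, or added simultaneously with DNA; then 37 °C for 15 min. Vehicle 2% DMSO. Read on 1% agarose gel. EC50 from mean ± SD of three experiments.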

For experiment [2], the target named is T1, DNA topoisomerase 1 (Homo sapiens). The experiment can be described thus: Inhibition of recombinant human topoisomerase-1 expressed in baculovirus infected sf9 cells at 1 uM using supercoiled pBS SK(+) DNA as substrate preincubated for 5 mins followed by substrate addition measured after 15 mins by ethidium bromide staining based agarose gel electrophoresis method relative to control. The gist of the method:
as §1

Experiment [3] shares this target. The experiment in a line: Inhibition of topoisomerase-1 in human MCF7 whole cell extracts at 0.25 to 5 uM using supercoiled pBS SK(+) DNA as substrate preincubated for 5 mins followed by substrate addition measured after 15 mins by ethidium bromide staining based agarose gel electrophoresis method. The gist of the method: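 Ex vivo relaxation assay with MCF7 whole-cell lysate as the Top1 source and supercoiled pBS (SK+) DNA. Compound either preincubated with lysate for 5 min before DNA, or added simultaneously; then 37 °C for 15 min. CPT control at 5 μM. Read on agarose gel; mean ± SD, n=3.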

The target is the same in experiment [4]. The experiment in a line: Ratio of compound effect for inhibition of recombinant human topoisomerase-1 expressed in baculovirus infected sf9 cells preincubated for 5 mins followed by substrate addition to compound effect for recombinant human topoisomerase-1 expressed in baculovirus infected sf9 cells simultaneously incubated with substrate. The gist of the method: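 Recombinant human Top1 purified from baculovirus-infected Sf-9 cells; 30 fmol enzyme with 90 fmol supercoiled pBS (SK+) DNA (3:1 molar ratio) in relaxation buffer. Compound either preincubated with enzyme 5 min before DNA, or added simultaneously; then 37 °C, 15 min. Relaxation on 1% agarose; % inhibition quantified, EC50 from three experiments (mean ± SD).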

Experiment [5] has the same target. The experiment can be described thus: Inhibition of recombinant human topoisomerase-1 expressed in baculovirus infected sf9 cells assessed as reduction in cleavage complex formation with supercoiled pBS SK(+) DNA at 10 to 50 uM after 30 mins by ethidium bromide staining based agarose gel electrophoresis method. The gist of the method:
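Plasmid cleavage assay: 50 fmol supercoiled pBS (SK+) with 100 fmol recombinant Top1 plus compound or CPT, or Top1 with CPT before compound addition, at 37 °C for 30 min. Nicked (form II) and supercoiled (form I) DNA resolved by gel.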

For experiment [6] the target is unchanged. The experiment can be described thus: Inhibition of recombinant human topoisomerase1-[32P]-labeled 25-mer duplex oligonucleotide cleavage complex formation at 10 to 50 uM after 30 mins using topoisomerase1 expressed in baculovirus infected sf9 cells by […].
The target is the same in experiment [7]. The experiment can be described thus: Binding affinity to recombinant human topoisomerase-1 expressed in baculovirus infected sf9 cells assessed as intrinsic tryptophan fluorescence quenching up to 1.25 uM by Job's plot analysis. The method in brief: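 Job plot by continuous variation: Top1 (from Sf-9 cells infected with recombinant baculovirus) and compound varied to a combined final 1.25 μM. Tryptophan fluorescence quenching read at 350 nm with excitation at 295 nm. Mean ± SD of three independent experiments.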

The test system of experiment [8] is MCF7. The experiment can be described thus: Induction of apoptosis in human MCF7 cells at 10 to 20 uM after 12 hrs by Annexin V-FITC/propidium iodide staining based confocal laser microscopic method relative to control. It counts as functional. The method in brief:
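MCF7 cells exposed 12 h, with or without NAC (10 mM) 30 min pretreatment. Phosphatidylserine detected with annexin V-FITC, nuclei counterstained with PI, confocal imaging; annexin V-positive cells counted from ~100 cells (average ± SEM).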

The subject of experiment [9] is MCF7. The experiment can be described thus: Induction of ROS accumulation in human MCF7 cells at 10 uM by CM-H2DCFDA dye based spectrofluorometric method. It counts as functional, cell-based. The settings on record: TDE = time-dependent effect. The gist of the method:
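MCF7 cells treated with 10 μM for the indicated times, with 0.2% DMSO as vehicle control, or pretreated with NAC (10 mM) for 30 min. ROS read as DCF fluorescence from CM-H2DCFDA. Mean ± SD of three independent experiments.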

Experiment [10] relates to MCF7. The experiment in a line: Induction of DNA strand breaks in human MCF7 cells at 20 uM after 12 hrs in presence of ROS inhibitor NAC by alkaline comet assay relative to control. Type of experiment: functional, cell-based. The gist of the method:
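MCF7 cells treated 12 h, with or without 30 min pretreatment with NAC (10 mM). Strand breaks measured by alkaline comet assay; mean comet tail calculated for 20–25 cells (average ± SEM).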

The test system of experiment [11] is MCF7. The experiment can be described thus: Induction of apoptosis in human MCF7 cells at 10 to 20 uM after 12 hrs in presence of ROS inhibitor NAC by Annexin V-FITC/propidium iodide staining based confocal laser microscopic method relative to control. Type of experiment: functional, cell-based. The method in brief:
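MCF7 cells treated for 12 h, with or without 30 min pretreatment with NAC (10 mM). Phosphatidylserine stained with annexin V-FITC, nuclei counterstained with propidium iodide, imaged by confocal microscopy. Annexin V(+) fraction scored from about 100 cells (average ± SEM).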

The test system of the next experiment is HeLa. The experiment can be described thus: Cytotoxicity against human HeLa cells assessed as reduction in cell viability by MTT assay. Type of experiment: functional, cell-based. The gist of the method:
(§2)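 Survival of each cell line measured across a range of compound concentrations. Percent inhibition of viability at each concentration calculated against untreated control and IC50 estimated. MEFs were TDP1+/+ and TDP1–/– primary cells. Mean ± SD of at least three experiments in duplicate.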

Another experiment concerns MEF. The experiment in a line: Cytotoxicity against TDP1+/+ MEF assessed as reduction in cell viability by MTT assay. It counts as cell-based. The settings on record: Mus musculus. The method in brief: as §2
For orientation: Tetrazolium assays rely on reduction of a dye to a coloured formazan, in cell work by metabolically active cells.

The source made the active and inactive calls. The rule behind the calls is not given here.

In general, inhibition refers to the relative decrease from the control value, in per cent. The IC50 is the concentration that gives 50% inhibition. On to `CN(C)c1ccc(-c2c3nc(c(-c4ccc(N(C)C)cc4)c4ccc([nH]4)c(-c4ccc(C(=O)O)cc4)c4nc(c(-c5ccc(C(=O)O)cc5)c5ccc2[nH]5)C=C4)C=C3)cc1`, for which the inhibition fell in the range of 35 to 40% in experiment [1] and 85 to 99% in [2]. The inhibition entry in experiment [3], in experiment [5] and in experiment [6] was “Active” throughout. For the same compound, the Ratio in experiment [4] fell in the range of 2 to 3. Also, the outcome in [7] was Active. Moreover, in the experiment with MCF7 [8], the “fold change (FC)” value came to 7. Moreover, the Activity result in the experiment with MCF7 [9] was “Tde”. Further, the outcome in the experiment on MCF7 [10] and in the experiment with MCF7 [11] was inactive. In addition, the IC50 in the experiment with HeLa is 4.13 µM; with MEF, above 10 µM.
